Assay results published in article PMC4739608 (The Journal of Cell Biology, 2016).

How the values were obtained:
[1] = tested on: consensus adhesome proteins; conditions: three other studies; ref Horton et al., 2015b; cited from earlier work
HFF cells [2] = assay: Crystal violet proliferation assay; type: cell-based, human; conditions: up to 4 d, total cell number by crystal violet
HFF cells [3] = assay: Immunofluorescence of IACs in HFF cells; type: cell-based, human; conditions: HFFs prespread on FN, 3 µM FAK [i] or 10 µM PF228, 1 h
Procedure, shortened: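 Cells were grown on FN-coated (10 µg/ml) coverslips or glass-bottom dishes. HFFs were spread on FN for 1 h before inhibitor or DMSO was added. Cells were fixed in 4% paraformaldehyde for 7 min, then permeabilized with 0.5% Triton X-100 for 10 min. Primary antibodies were applied for 1 h and secondaries for 30 min, in 2% BSA at RT. Stained areas >10 pixels were normalized to total cell area, with count and size per cell.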

NIH3T3 cells = assay: Immunofluorescence of IACs in NIH3T3 cells; type: cell-based, mouse; conditions: NIH3T3 on FN, 3 µM FAK [i] or 10 µM PF228, 1 h

Cc1ccc2c(c1)C(=O)C1(O)CCN(c3ccccc3)C1=N2 (stereo not drawn) [blebbistatin]
consensus adhesome proteins, mean fold decrease upon blebbistatin treatment [1]: 2.1 fold

CN1CCN(CCOc2cc(OC3CCOCC3)c3c(Nc4c(Cl)ccc5c4OCO5)ncnc3c2)CC1 [Src [i], N-(5-chloro-1,3-benzodioxol-4-yl)-7-[2-(4-methylpiperazin-1-yl)ethoxy]-5-(tetrahydro-2H-pyran-4-yloxy)quinazolin-4-amine]
inhibition of proliferation relative to DMSO (HFF cells [2]): 30%

CS(=O)(=O)c1cccc(CNc2nc(Nc3ccc4c(c3)CCC(=O)N4)ncc2C(F)(F)F)c1 [PF228]
FAK^Y397 levels by immunofluorescence (HFF cells [3]): significantly reduced | area and numbers of vinculin- or paxillin-containing IACs, and the actin cytoskeleton (HFF cells [3]): unaffected | FAK^Y397 levels by immunofluorescence (NIH3T3 cells): reduction of FAK^Y397 levels | vinculin- or paxillin-containing IACs (NIH3T3 cells): did not affect
